Measurements published in ChEMBL document CHEMBL1126560, “Endothelin-1 analogues substituted at both position 18 and 19: highly potent endothelin antagonists with no selectivity for either receptor subtype ETA or ETB” (J Med Chem, 1993).

Biological target: T1, Endothelin receptor type B (Bos taurus, UniProt P28088)
T1 sequence (P28088 whole entry): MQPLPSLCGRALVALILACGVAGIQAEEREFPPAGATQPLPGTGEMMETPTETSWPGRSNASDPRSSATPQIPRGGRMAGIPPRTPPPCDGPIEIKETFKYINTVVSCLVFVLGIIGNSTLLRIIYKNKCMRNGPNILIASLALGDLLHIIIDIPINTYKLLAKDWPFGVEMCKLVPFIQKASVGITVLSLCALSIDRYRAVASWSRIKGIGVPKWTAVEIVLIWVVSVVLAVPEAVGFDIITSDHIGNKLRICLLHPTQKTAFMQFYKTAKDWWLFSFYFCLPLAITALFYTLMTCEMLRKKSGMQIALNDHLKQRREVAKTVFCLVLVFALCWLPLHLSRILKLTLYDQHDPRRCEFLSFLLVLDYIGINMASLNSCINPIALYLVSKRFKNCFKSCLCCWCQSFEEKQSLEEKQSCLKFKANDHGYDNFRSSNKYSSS
Assay: Tested for the competitive binding versus [125I]- ET-1 determined in bovine cerebrum membrane for Endothelin B receptor
Type: cell membranes
Procedure, shortened: (§1)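 Membranes (porcine cardiac ventricle at 12 μg/mL for ETA; bovine cerebrum at 150 μg/mL for ETB) in pH 7.2 Tris/EGTA/Mg acetate/0.1% BSA buffer with protease inhibitors. Incubated with 100 pM [125I]ET-1 and varied compound for 1 h at 25 °C, then filtered and counted by gamma counter. IC50 given as mean ± SEM of ≥3 determinations.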

Structure (SMILES) | IC50
CC[C@H](C)[C@H](NC(=O)[C@H](CC(C)C)NC(=O)[C@H](CC(=O)O)NC(=O)[C@H](CC(C)C)NC(=O)[C@H](Cc1c[nH]cn1)NC(=O)[C@@H]1CSSC[C@H](N)C(=O)N[C@@H](CO)C(=O)N[C@H]2CSSC[C@H](NC(=O)[C@H](CCC(=O)O)NC(=O)[C@H](CCCCN)NC(=O)[C@H](CC(=O)O)NC(=O)[C@H](CCSC)NC(=O)[C@H](CC(C)C)NC(=O)[C@H](CO)NC(=O)[C@H](CO)NC2=O)C(=O)N[C@@H](C(C)C)C(=O)N[C@@H](Cc2ccc(O)cc2)C(=O)N[C@@H](Cc2ccccc2)C(=O)N1)C(=O)N[C@@H](Cc1c[nH]c2ccccc12)C(=O)O | 0.17 nM
CC[C@H](C)[C@H](NC(=O)[C@H](CC(=O)O)NC(=O)[C@H](CC(C)C)NC(=O)[C@H](Cc1cnc[nH]1)NC(=O)[C@@H]1CSSC[C@H](NC(=O)[C@H](CCC(=O)O)NC(=O)[C@H](CCCCN)NC(=O)[C@H](CC(=O)O)NC(=O)[C@H](CCSC)NC(=O)[C@H](CC(C)C)NC(=O)[C@H](CO)NC(=O)[C@H](CO)NC(=O)[C@@H]2CSSC[C@H](N)C(=O)N[C@@H](CO)C(=O)N2)C(=O)N[C@@H](C(C)C)C(=O)N[C@@H](Cc2ccc(O)cc2)C(=O)N[C@@H](Cc2ccccc2)C(=O)N1)C(=O)N[C@H](C(=O)N[C@@H](Cc1c[nH]c2ccccc12)C(=O)O)[C@@H](C)CC | 0.093 nM

Biological target: T2, Endothelin-1 receptor (Sus scrofa) (UniProt Q29010)
T2 sequence (whole entry): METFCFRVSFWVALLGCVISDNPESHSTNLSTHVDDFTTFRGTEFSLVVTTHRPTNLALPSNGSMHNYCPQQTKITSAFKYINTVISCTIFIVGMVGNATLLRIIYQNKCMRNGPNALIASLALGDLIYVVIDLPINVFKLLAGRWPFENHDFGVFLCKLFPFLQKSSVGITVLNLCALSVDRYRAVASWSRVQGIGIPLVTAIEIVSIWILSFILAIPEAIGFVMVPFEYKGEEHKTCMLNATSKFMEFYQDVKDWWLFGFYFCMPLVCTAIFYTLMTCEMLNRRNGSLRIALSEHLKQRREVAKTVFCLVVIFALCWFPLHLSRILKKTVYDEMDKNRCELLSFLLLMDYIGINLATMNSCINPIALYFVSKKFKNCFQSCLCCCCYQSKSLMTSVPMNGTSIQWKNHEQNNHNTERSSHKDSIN
Assay: Endothelin A receptor agonist activity as maximum vasoconstriction in porcine coronary artery
Type: functional, tissue-based
Procedure, shortened: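 Porcine right coronary artery, endothelium-denuded helical strips in Krebs-Henseleit, 37 °C, isometric tension. Compound applied cumulatively, up to 1 μM. Maximal contraction expressed as % of 60 mM KCl-induced tension; n in parentheses.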

Structure (SMILES) | Max vasoconstriction
CC[C@H](C)[C@H](NC(=O)[C@H](CC(=O)O)NC(=O)[C@H](CC(C)C)NC(=O)[C@H](Cc1c[nH]cn1)NC(=O)[C@@H]1CSSC[C@@H](NC(=O)[C@H](CCC(=O)O)NC(=O)[C@@H](CCCCN)NC(=O)[C@H](CC(=O)O)NC(=O)[C@@H](CCSC)NC(=O)[C@H](CC(C)C)NC(=O)[C@@H](CO)NC(=O)[C@H](CO)NC(=O)[C@H]2CSSC[C@@H](N)C(=O)N[C@@H](CO)C(=O)N2)C(=O)N[C@@H](C(C)C)C(=O)N[C@H](Cc2ccc(O)cc2)C(=O)N[C@@H](Cc2ccccc2)C(=O)N1)C(=O)N[C@H](C(=O)N[C@@H](Cc1c[nH]c2ccccc12)C(=O)O)[C@@H](C)CC | > 80
CC[C@H](C)[C@H](NC(=O)[C@H](CC(C)C)NC(=O)[C@H](CC(=O)O)NC(=O)[C@H](CC(C)C)NC(=O)[C@H](Cc1c[nH]cn1)NC(=O)[C@@H]1CSSC[C@@H](N)C(=O)N[C@@H](CO)C(=O)N[C@@H]2CSSC[C@@H](NC(=O)[C@H](CCC(=O)O)NC(=O)[C@@H](CCCCN)NC(=O)[C@H](CC(=O)O)NC(=O)[C@@H](CCSC)NC(=O)[C@H](CC(C)C)NC(=O)[C@@H](CO)NC(=O)[C@H](CO)NC2=O)C(=O)N[C@@H](C(C)C)C(=O)N[C@H](Cc2ccc(O)cc2)C(=O)N[C@@H](Cc2ccccc2)C(=O)N1)C(=O)N[C@@H](Cc1c[nH]c2ccccc12)C(=O)O | 73
CC[C@H](C)[C@H](NC(=O)[C@H](CC(C)(C)C)NC(=O)[C@@H](NC(=O)[C@H](CC(C)C)NC(=O)[C@H](Cc1c[nH]cn1)NC(=O)[C@@H]1CSSC[C@@H](N)C(=O)N[C@@H](CO)C(=O)N[C@@H]2CSSC[C@@H](NC(=O)[C@H](CCC(=O)O)NC(=O)[C@@H](CCCCN)NC(=O)[C@H](CC(=O)O)NC(=O)[C@@H](CCSC)NC(=O)[C@H](CC(C)C)NC(=O)[C@@H](CO)NC(=O)[C@H](CO)NC2=O)C(=O)N[C@@H](C(C)C)C(=O)N[C@H](Cc2ccc(O)cc2)C(=O)N[C@@H](Cc2ccccc2)C(=O)N1)[C@@H](C)O)C(=O)N[C@@H](Cc1c[nH]c2ccccc12)C(=O)O | 0
CC[C@H](C)[C@H](NC(=O)[C@H](CC(=O)O)NC(=O)[C@H](CC(C)C)NC(=O)[C@H](Cc1c[nH]cn1)NC(=O)[C@@H]1CSSC[C@@H](N)C(=O)N[C@H](CO)C(=O)N[C@H]2CSSC[C@@H](NC(=O)[C@H](CCC(=O)O)NC(=O)[C@H](CCCCN)NC(=O)[C@@H](CC(=O)O)NC(=O)[C@H](CCSC)NC(=O)[C@@H](CC(C)C)NC(=O)[C@H](CO)NC(=O)[C@@H](CO)NC2=O)C(=O)N[C@@H](C(C)C)C(=O)N[C@H](Cc2ccc(O)cc2)C(=O)N[C@@H](Cc2ccccc2)C(=O)N1)C(=O)N[C@H](C(=O)N[C@@H](Cc1c[nH]c2ccccc12)C(=O)O)[C@@H](C)CC | 120
CCC[C@H](NC(=O)[C@@H](NC(=O)[C@H](CC(C)C)NC(=O)[C@H](Cc1c[nH]cn1)NC(=O)[C@@H]1CSSC[C@@H](N)C(=O)N[C@@H](CO)C(=O)N[C@@H]2CSSC[C@@H](NC(=O)[C@H](CCC(=O)O)NC(=O)[C@@H](CCCCN)NC(=O)[C@H](CC(=O)O)NC(=O)[C@@H](CCSC)NC(=O)[C@H](CC(C)C)NC(=O)[C@@H](CO)NC(=O)[C@H](CO)NC2=O)C(=O)N[C@@H](C(C)C)C(=O)N[C@H](Cc2ccc(O)cc2)C(=O)N[C@@H](Cc2ccccc2)C(=O)N1)[C@@H](C)O)C(=O)N[C@H](C(=O)N[C@@H](Cc1c[nH]c2ccccc12)C(=O)O)[C@@H](C)CC | 112
CC[C@H](C)[C@H](NC(=O)[C@@H](NC(=O)[C@H](CC(C)C)NC(=O)[C@H](Cc1c[nH]cn1)NC(=O)[C@@H]1CSSC[C@@H](N)C(=O)N[C@@H](CO)C(=O)N[C@@H]2CSSC[C@@H](NC(=O)[C@H](CCC(=O)O)NC(=O)[C@@H](CCCCN)NC(=O)[C@H](CC(=O)O)NC(=O)[C@@H](CCSC)NC(=O)[C@H](CC(C)C)NC(=O)[C@@H](CO)NC(=O)[C@H](CO)NC2=O)C(=O)N[C@@H](C(C)C)C(=O)N[C@H](Cc2ccc(O)cc2)C(=O)N[C@@H](Cc2ccccc2)C(=O)N1)[C@@H](C)O)C(=O)N[C@H](C(=O)N[C@@H](Cc1c[nH]c2ccccc12)C(=O)O)[C@@H](C)CC | 76
CC[C@H](C)[C@H](NC(=O)[C@H](CC(C)C)NC(=O)[C@H](CC(C)C)NC(=O)[C@H](Cc1c[nH]cn1)NC(=O)[C@@H]1CSSC[C@@H](N)C(=O)N[C@@H](CO)C(=O)N[C@@H]2CSSC[C@@H](NC(=O)[C@H](CCC(=O)O)NC(=O)[C@@H](CCCCN)NC(=O)[C@H](CC(=O)O)NC(=O)[C@@H](CCSC)NC(=O)[C@H](CC(C)C)NC(=O)[C@@H](CO)NC(=O)[C@H](CO)NC2=O)C(=O)N[C@@H](C(C)C)C(=O)N[C@H](Cc2ccc(O)cc2)C(=O)N[C@@H](Cc2ccccc2)C(=O)N1)C(=O)N[C@H](C(=O)N[C@@H](Cc1c[nH]c2ccccc12)C(=O)O)[C@@H](C)CC | 0
CC[C@H](C)[C@H](NC(=O)[C@@H](NC(=O)[C@@H](NC(=O)[C@H](CC(C)C)NC(=O)[C@H](Cc1c[nH]cn1)NC(=O)[C@@H]1CSSC[C@@H](N)C(=O)N[C@@H](CO)C(=O)N[C@@H]2CSSC[C@@H](NC(=O)[C@H](CCC(=O)O)NC(=O)[C@@H](CCCCN)NC(=O)[C@H](CC(=O)O)NC(=O)[C@@H](CCSC)NC(=O)[C@H](CC(C)C)NC(=O)[C@@H](CO)NC(=O)[C@H](CO)NC2=O)C(=O)N[C@@H](C(C)C)C(=O)N[C@H](Cc2ccc(O)cc2)C(=O)N[C@@H](Cc2ccccc2)C(=O)N1)[C@@H](C)O)C(C)C)C(=O)N[C@@H](Cc1c[nH]c2ccccc12)C(=O)O | 128

Biological target: T3, Endothelin-1 receptor (Sus scrofa, UniProt Q29010)
T3 sequence (Q29010 whole entry): T2 sequence (whole entry)
Assay: Tested for the competitive binding versus [125I]- ET-1 determined in porcine cardiac ventricular membrane for Endothelin A receptor
Procedure, shortened: as §1

Structure (SMILES) | IC50
CC[C@H](C)[C@H](NC(=O)[C@H](CC(C)C)NC(=O)[C@H](CC(=O)O)NC(=O)[C@H](CC(C)C)NC(=O)[C@H](Cc1c[nH]cn1)NC(=O)[C@@H]1CSSC[C@H](N)C(=O)N[C@@H](CO)C(=O)N[C@H]2CSSC[C@H](NC(=O)[C@H](CCC(=O)O)NC(=O)[C@H](CCCCN)NC(=O)[C@H](CC(=O)O)NC(=O)[C@H](CCSC)NC(=O)[C@H](CC(C)C)NC(=O)[C@H](CO)NC(=O)[C@H](CO)NC2=O)C(=O)N[C@@H](C(C)C)C(=O)N[C@@H](Cc2ccc(O)cc2)C(=O)N[C@@H](Cc2ccccc2)C(=O)N1)C(=O)N[C@@H](Cc1c[nH]c2ccccc12)C(=O)O | 0.75 nM
CCC[C@H](NC(=O)[C@@H](NC(=O)[C@H](CC(C)C)NC(=O)[C@H](Cc1cnc[nH]1)NC(=O)[C@@H]1CSSC[C@H](N)C(=O)N[C@@H](CO)C(=O)N[C@H]2CSSC[C@H](NC(=O)[C@H](CCC(=O)O)NC(=O)[C@H](CCCCN)NC(=O)[C@H](CC(=O)O)NC(=O)[C@H](CCSC)NC(=O)[C@H](CC(C)C)NC(=O)[C@H](CO)NC(=O)[C@H](CO)NC2=O)C(=O)N[C@@H](C(C)C)C(=O)N[C@@H](Cc2ccc(O)cc2)C(=O)N[C@@H](Cc2ccccc2)C(=O)N1)[C@@H](C)O)C(=O)N[C@H](C(=O)N[C@@H](Cc1c[nH]c2ccccc12)C(=O)O)[C@@H](C)CC | 0.2 nM
CC[C@H](C)[C@H](NC(=O)[C@H](CC(=O)O)NC(=O)[C@H](CC(C)C)NC(=O)[C@H](Cc1cnc[nH]1)NC(=O)[C@@H]1CSSC[C@H](NC(=O)[C@H](CCC(=O)O)NC(=O)[C@H](CCCCN)NC(=O)[C@H](CC(=O)O)NC(=O)[C@H](CCSC)NC(=O)[C@H](CC(C)C)NC(=O)[C@H](CO)NC(=O)[C@H](CO)NC(=O)[C@@H]2CSSC[C@H](N)C(=O)N[C@@H](CO)C(=O)N2)C(=O)N[C@@H](C(C)C)C(=O)N[C@@H](Cc2ccc(O)cc2)C(=O)N[C@@H](Cc2ccccc2)C(=O)N1)C(=O)N[C@H](C(=O)N[C@@H](Cc1c[nH]c2ccccc12)C(=O)O)[C@@H](C)CC | 5.9 nM
CC[C@H](C)[C@H](NC(=O)[C@@H](NC(=O)[C@@H](NC(=O)[C@H](CC(C)C)NC(=O)[C@H](Cc1c[nH]cn1)NC(=O)[C@@H]1CSSC[C@H](N)C(=O)N[C@@H](CO)C(=O)N[C@H]2CSSC[C@H](NC(=O)[C@H](CCC(=O)O)NC(=O)[C@H](CCCCN)NC(=O)[C@H](CC(=O)O)NC(=O)[C@H](CCSC)NC(=O)[C@H](CC(C)C)NC(=O)[C@H](CO)NC(=O)[C@H](CO)NC2=O)C(=O)N[C@@H](C(C)C)C(=O)N[C@@H](Cc2ccc(O)cc2)C(=O)N[C@@H](Cc2ccccc2)C(=O)N1)[C@@H](C)O)C(C)C)C(=O)N[C@@H](Cc1c[nH]c2ccccc12)C(=O)O | 0.18 nM
